In brackets after ≈: the same amount, converted by molar mass. Activity calls are given as the source filed them. The calls are words filed in the database; no cut-off is given here.

In one test the test system is Meloidogyne incognita. As to the kind of experiment: Nematotoxic activity against freshly hatched Meloidogyne incognita J2 (root-knot nematode) isolated from tomato roots assessed as induction of microscopic damages in nematode body measured 24 hr after immersion in compound test solutions. The test is classed as functional, organism-based.
`O=Cc1ccco1` [FURFURAL]: the outcome was Active.

In another test the test system is Meloidogyne incognita. Description: Nematotoxic activity against freshly hatched Meloidogyne incognita J2 (root-knot nematode) isolated from tomato roots assessed as induction of nematode paralysis at 1000 ug/mL measured 24 hr after immersion in compound test solutions. The test is classed as functional, organism-based. Put shortly: (§1)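 Freshly hatched J2 (24 h old), extracted from tomato roots, were exposed to test solutions at 25 J2 per well. Plates were kept in the dark at 28 °C with water and solvent-carrier controls. Nematodes were scored under an inverted microscope (40×) as motile or paralyzed. Paralysis was corrected for the water control by the Schneider-Orelli formula. EC50 came from log-logistic regression. Experiments were run twice.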
As to `O=C(O)/C=C/c1ccc(O)c(O)c1` [CAFFEIC ACID], the result was inactive. On the same count and under the same terms, under `O=C(O)c1ccccc1O` [SALICYLIC ACID] stands “Active”.

The next test deals with Meloidogyne incognita. As to the kind of experiment: Nematotoxic activity against freshly hatched Meloidogyne incognita J2 (root-knot nematode) isolated from tomato roots assessed as induction of nematode paralysis measured 24 hr after immersion in compound test solutions. The test is classed as functional, organism-based. The gist of the method: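 Freshly hatched (24 h) J2 extracted from tomato roots; 25 J2 per well in 96-well plates, kept in the dark at 28 °C. Motile or paralyzed J2 were scored under an inverted microscope at 40×. Paralysis was corrected for the water control (Schneider-Orelli). EC50 was fitted by log-logistic regression on the mean of five replicates; experiments were run twice.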
`Oc1cc(O)c2c(c1)OC(c1ccc(O)c(O)c1)C(O)C2` (stereo not given) [CATECHIN]: the EC50 (in general, the midpoint of the concentration-response curve) is greater than 1000 µg/mL.

On to `O=C(O)c1ccccc1` [BENZOIC ACID], for which the EC50 is 501 µg/mL (≈ 4.1 mM).

For `O=C(O)c1cc(O)c(O)c(O)c1` [GALLIC ACID], the EC50 is greater than 1000 µg/mL. Regarding `O=C(O)/C=C/c1ccc(O)c(O)c1` [CAFFEIC ACID], the EC50 is greater than 1000 µg/mL. The same measure, in the same setting: the same measure for `COc1cc(/C=C/C(=O)O)ccc1O` [FERULATE]: greater than 1000 µg/mL. Still for that read-out and setting: the same measure for `O=C(O)c1ccc(O)cc1` [PARABEN]: 871 µg/mL (≈ 6.31 mM); for `COc1cc(C(=O)O)ccc1O` [VANILLIC ACID]: greater than 1000 µg/mL. The same measure, in the same setting: the same measure for `O=C(/C=C/c1ccc(O)c(O)c1)O[C@@H]1C[C@](O)(C(=O)O)C[C@@H](O)[C@H]1O` [CHLOROGENIC ACID]: greater than 1000 µg/mL. With `C[C@@H]1O[C@@H](OC[C@H]2O[C@@H](Oc3c(-c4ccc(O)c(O)c4)oc4cc(O)cc(O)c4c3=O)[C@H](O)[C@@H](O)[C@@H]2O)[C@H](O)[C@H](O)[C@H]1O` [RUTIN], the half-maximal effective concentration (EC50) is greater than 1000 µg/mL.

As to `Oc1cc(O)c2c(c1)O[C@@H](c1ccc(O)c(O)c1)[C@@H](O)C2` [(+)-EPICATECHIN], the concentration giving a half-maximal response (EC50) is greater than 1000 µg/mL. The same measure, in the same setting: under `O=C(O)c1ccccc1O` [SALICYLIC ACID] stands 379 µg/mL (≈ 2.74 mM); under `O=C(O)c1ccc(O)c(O)c1` [PROTOCATECHUIC ACID], greater than 1000 µg/mL; under `O=C(O)/C=C/c1ccc(O)cc1` [COUMARIC ACID], 840 µg/mL (≈ 5.12 mM).

For `O=C(O)c1cccnc1` [NIACIN], the 50% effective concentration (EC50) came to 1730 µg/mL (≈ 14.1 mM). Still for that read-out and setting: under `O=C(O)CC(O)C(=O)O` (stereo not given) [MALIC ACID] stands greater than 1000 µg/mL.

Consider `O=C(O)c1ccc2ccccc2c1` [BETA-NAPHTOIC ACID], for which the EC50 is greater than 1000 µg/mL.

The subject of a further test is Meloidogyne incognita. As to the kind of experiment: Nematotoxic activity against Meloidogyne incognita (root-knot nematode). In kind it is functional, organism-based. Put shortly:
as §1
Regarding `Cc1ccc(C=O)o1` [5-METHYLFURFURAL], the midpoint of the response, the EC50, lay at 45.7 µg/mL (≈ 0.415 mM).

As to `O=C(O)c1ccccc1O` [SALICYLIC ACID], the 50% lethal concentration (LC50) (as a rule, the concentration lethal to half of the exposed cells or organisms) is 46 µg/mL (≈ 0.333 mM). Regarding `CCCCCCCCCCCCCCCC(=O)O` [PALMITIC ACID], the EC50 was 38.3 µg/mL (≈ 0.149 mM). Same read-out and setting: the same measure for `O=Cc1ccc(CO)o1` [AES-103]: 8.5 µg/mL (≈ 0.0674 mM); for `O=Cc1ccco1` [FURFURAL]: 41.1 µg/mL (≈ 0.428 mM); for `CCCCCC(=O)O` [HEXANOATE]: 38.3 µg/mL (≈ 0.33 mM).

These data come from ChEMBL document CHEMBL3046303, “Nematotoxic phenolic compounds from Melia azedarach against Meloidogyne incognita” (J Agric Food Chem, 2012).
